Where “and” joins values, the source holds several entries; their conditions need not be identical. Equal values may be shown once.
What was measured:
[1] = test system: HEK-293T; experiment: Multiplex assay against HEK293T; assay type: toxicity, cell-based; conditions: human
In short: (§1)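 With compound added, live cells were imaged on a CQ1 microscope at 37°C and 5% CO2; staining with Hoechst33342, BioTracker Green Microtubule Cytoskeleton Dye, MitoTracker Red and Annexin V Alexa Fluor 680 had been done at seeding. The CellPathfinder machine-learning gating scheme split cells into Hoechst high-intensity objects or normal cells, normal cells into healthy, pyknosed or fragmented nuclei, and pyknosed cells into mitotic or apoptotic. The tubulin, mitochondrial-mass and membrane-permeability phenotypes are per cents of healthy-nucleus cells.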

[2] = test system: U2OS; experiment: Multiplex assay against U2OS; assay type: toxicity, cell-based; conditions: human; in short: as §1
[3] = 24 h, 10 µM, compound concentration 10 uM
[4] = 48 h, 1 µM, compound concentration 1 uM
[5] = 48 h, 10 µM, compound concentration 10 uM
[6] = 12 h, 1 µM, compound concentration 1 uM
[7] = 12 h, 10 µM, compound concentration 10 uM
[8] = 24 h, 1 µM, compound concentration 1 uM

## CC(=O)NCC(=O)N1[C@@H]2CC[C@H]1c1ccc(Nc3ncc(C(F)(F)F)c(NC4CCC4)n3)cc12 [PF-03814735]
[1]; [3]
  Population Fragmented Nuclei (%): 0.99% and 0.8%
  Population Hoechst High Intensity Objects (%): 0%
  Population Membrane Permeable-Phenotype (%): 0%
  Population Mitochondria Different-Phenotype (%): 90.53% and 33.33%
  Population Mitotic Cells (%): 34.91% and 49.57%
  Population Normal (%): 100%
  Population Pyknosed Nuclei (%): 52.22% and 92%
  Total Cell Count: 203 and 125
[1]; [4]
  Population Apoptotic (%): 15.15% and 12.5%
  Population Fragmented Nuclei (%): 5.66% and 2.01%
  Population Healthy Nuclei (%): 86.88% and 71.14%
  Population Hoechst High Intensity Objects (%): 0%
  Population Membrane Permeable-Phenotype (%): 3.65% and 1.89%
  Population Mitotic Cells (%): 84.85% and 87.5%
  Population Normal (%): 100%
  Total Cell Count: 442 and 149
[1]; [5]
  Population Apoptotic (%): 68.24% and 37.78%
  Population Fragmented Nuclei (%): 2.53% and 2.44%
  Population Healthy Nuclei (%): 61.6% and 24.39%
  Population Hoechst High Intensity Objects (%): 0%
  Population Membrane Permeable-Phenotype (%): 0.68% and 0%
  Population Mitochondria Different-Phenotype (%): 97.95% and 76.67%
  Population Mitotic Cells (%): 31.76% and 62.22%
  Population Normal (%): 100%
  Population Pyknosed Nuclei (%): 35.86% and 73.17%
  Total Cell Count: 237 and 123
[2]; [6]
  Population Apoptotic (%): 43.59% and 56.25%
  Population Fragmented Nuclei (%): 3.86% and 3.61%
  Population Healthy Nuclei (%): 82.46% and 86.75%
  Population Hoechst High Intensity Objects (%): 0%
  Population Membrane Permeable-Phenotype (%): 2.55% and 3.47%
  Population Mitochondria Different-Phenotype (%): 0% and 6.25%
  Population Mitotic Cells (%): 56.41% and 43.75%
  Population Normal (%): 100%
  Population Pyknosed Nuclei (%): 13.68% and 9.64%
  Population Tubulin-Different-Phenotype (%): 2.55% and 1.39%
  Total Cell Count: 285 and 166
[2]; [7]
  Population Apoptotic (%): 36.84% and 50%
  Population Fragmented Nuclei (%): 4.71% and 6.5%
  Population Healthy Nuclei (%): 58.45% and 47.97%
  Population Hoechst High Intensity Objects (%): 0.28% and 0%
  Population Membrane Permeable-Phenotype (%): 5.69% and 15.25%
  Population Mitotic Cells (%): 63.16% and 50%
  Population Normal (%): 99.72% and 100%
  Population Pyknosed Nuclei (%): 36.84% and 45.53%
  Population Tubulin-Different-Phenotype (%): 7.58% and 8.47%
  Total Cell Count: 362 and 123
[2]; [8]
  Population Apoptotic (%): 52.86% and 55.56%
  Population Fragmented Nuclei (%): 3.18% and 2.94%
  Population Healthy Nuclei (%): 72.08% and 75.88%
  Population Hoechst High Intensity Objects (%): 0.35% and 0%
  Population Membrane Permeable-Phenotype (%): 1.96% and 5.43%
  Population Mitochondria Different-Phenotype (%): 0% and 7.75%
  Population Mitotic Cells (%): 47.14% and 44.44%
  Population Normal (%): 99.65% and 100%
  Population Pyknosed Nuclei (%): 24.73% and 21.18%
  Population Tubulin-Different-Phenotype (%): 0.49% and 3.88%
  Total Cell Count: 284 and 170
[2]; [3]
  Population Apoptotic (%): 67.23% and 80%
  Population Fragmented Nuclei (%): 5.92% and 4.1%
  Population Healthy Nuclei (%): 27.04% and 26.23%
  Population Hoechst High Intensity Objects (%): 0% and 0.81%
  Population Membrane Permeable-Phenotype (%): 10.42% and 12.5%
  Population Mitotic Cells (%): 32.77% and 20%
  Population Normal (%): 100% and 99.19%
  Population Pyknosed Nuclei (%): 67.04% and 69.67%
  Total Cell Count: 355 and 123
[2]; [4]
  Population Apoptotic (%): 69.39% and 73.33%
  Population Fragmented Nuclei (%): 2.78% and 6.88%
  Population Healthy Nuclei (%): 63.19% and 55.62%
  Population Hoechst High Intensity Objects (%): 0.69% and 0%
  Population Membrane Permeable-Phenotype (%): 3.85% and 7.87%
  Population Mitochondria Different-Phenotype (%): 0% and 15.73%
  Population Mitotic Cells (%): 30.61% and 26.67%
  Population Normal (%): 99.31% and 100%
  Population Pyknosed Nuclei (%): 34.03% and 37.5%
  Population Tubulin-Different-Phenotype (%): 6.04% and 10.11%
  Total Cell Count: 290 and 160
[2]; [5]
  Population Apoptotic (%): 78.97% and 93.41%
  Population Fragmented Nuclei (%): 6.71% and 1.74%
  Population Healthy Nuclei (%): 14.29% and 19.13%
  Population Hoechst High Intensity Objects (%): 0%
  Population Membrane Permeable-Phenotype (%): 18.37% and 31.82%
  Population Mitochondria Different-Phenotype (%): 14.29% and 4.55%
  Population Normal (%): 100%
  Population Pyknosed Nuclei (%): 79.01% and 79.13%
  Total Cell Count: 343 and 115

Reference: ChEMBL document CHEMBL5724801, “EUbOPEN Chemogenomics Library - Multiplex” (2024)
